Experiment [1] can be described thus: S. cerevisiae growth inhibition in permissive medium (OD615), pilot counter-assay for S. cerevisiae lifespan shortening project, permissive growth control (AID 705;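 active = growth inhibition above 25% in both replicates, a cutoff set 3 SD above the mean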). The conditions noted are these: OD615, 24 h, at 10 µM, active compounds read high. The gist of the method: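 System: S. cerevisiae with engineered DeaD lifespan system. Medium: SC raffinose/galactose permissive medium. Doses: single compound dose of 10 µM, 0.25% DMSO final. Schedule: 24 h exposure, 30 °C. Measured by: OD615 turbidity read. Read-out: growth inhibition.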

The nature of experiment [2]: S. cerevisiae growth inhibition in restrictive medium, OD615, pilot screen, restrictive growth control, yeast lifespan reduction project (AID 706;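 active = growth inhibition above a set limit, 3 SD over mean compound inhibition, in both replicates, cut at about 43% in these data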). The conditions noted are these: OD615, 48 h, at 10 µM, active compounds read high. The gist of the method: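 Assay system – genetically modified Saccharomyces cerevisiae, DeaD replicative lifespan assay strain · Medium – CSMM-D glucose medium · Doses – 10 µM compound, 0.25% DMSO · Times – 4 h pre-incubation, 48 h exposure at 30 °C · Signal – optical density at 615 nm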

The nature of experiment [3]: viability of HCT116 without oncogenic beta-catenin – human colon tumor cells, pilot screen (AID 823;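 active = cell viability at or below a set limit in both duplicate runs, the limit being the all-compound median minus 4 SD, cut at about 23% in these data, passing the limit was not always enough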;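 also: 0% = wells killed by 20 µM Hyamine and 100% = untreated DMSO cell wells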). The following applies: HCT116 beta-catenin knockout viability, CellTiter-Glo, 60 h; at 10 µM; active compounds read low. On the technique in general: In ATP-based viability assays light output follows the ATP content of the culture.
The nature of experiment [4]: viability of PTEN-null HCT116 cells – cell-based, HCT116 clonal line, CellTiter-Glo, pilot screen (AID 824;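 active = viability at or below 27.92% in each of two runs, the all-compound median minus 4 SD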;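 also: 0% = 20 µM Hyamine control and 100% = vehicle cell control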). The conditions noted are these: HCT116 PTEN-deleted viability, 60 h, at 10 µM, active compounds read low.
The nature of experiment [5]: RAM pathway blockade in budding yeast – dse1pr::URA3 reporter, 5-FOA selection, pilot screen (AID 869).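 Also: 0% = DMSO wells with no growth and 100% = 10 µM 1-NA-PP1 with full growth; RAM network block rescues cells from 5-FOA so hits raise OD615 growth.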 The conditions noted are these: S. cerevisiae dse1pr::URA3 5-FOA growth, OD615, 2 d; at 10 µM; active compounds read high; strain carries analog-sensitive mutant Cbk1 kinase.
A short description of experiment [6]: RAM signaling pathway blockade in yeast – S. cerevisiae, Pdr1DBD-CYC8 efflux-inhibited sensitized strain, primary screen (AID 1298;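 active = RAM network inhibition above 8.4% in each of two replicates, 3 SD over the compound average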;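 also: 0% = DMSO untreated cells without growth and 100% = 10 µM 1-NA-PP1 full growth; higher means more yeast growth rescued from 5-FOA killing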). The conditions noted are these: S. cerevisiae cbk1-as DSE1-URA3 strain, 5-FOA growth OD615, 2 d; at 50 µM; active compounds read high.
Experiment [7] in a line: doxorubicin toxicity protection in MRP-1 cells – H69AR cells, CellTiter-Glo, duplicate, MRP-1 activator project, pilot screen (AID 807;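 active = viability increase at or above a cutoff of the median across tested compounds plus 3 SD, cut at about 8.5% in these data, passing the limit was not always enough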;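 also: compound pretreatment 18-22 h then 72 h combined with doxorubicin; 0% = doxorubicin alone and 100% = vehicle without doxorubicin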). The conditions noted are these: H69AR viability with doxorubicin, CellTiter-Glo luminescence; at 10 µM; active compounds read high.

Unmarked numbers belong to inactive results. Results filed as inconclusive are left out. Activity calls are given as the source filed them.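 The calls were made as follows, unless noted: active = inhibition over a set limit, the all-compound mean plus 3 SD, in both replicate runs; inconclusive = over that limit in just one replicate run; inactive = at or under that limit in both runs.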

A word on the viability: it is a read-out of living cells in per cent, often relative to untreated cells. As a reminder, the inhibition is the share of the control response that was lost under treatment. For the compound `Cn1c(=O)[nH]c(=O)c2c1nc(SCC(=O)Nc1ccccc1)n2Cc1ccccc1`, the growth inhibition is -4.58% in experiment [1] and 0.385% in experiment [2]. In addition, the viability in experiment [3] was 92%; in experiment [4], 94.6%. Besides, the inhibition in experiment [5] was 0.935%. Besides, the RAM network inhibition in experiment [6] was 2.08%.
Consider `COc1cc(C(c2sc3ncnn3c2O)N2CCN(c3ccccc3F)CC2)cc(OC)c1OC` (centres undefined), for which the growth inhibition was 1.67% in experiment [1] and -0.84% in experiment [2]. In addition, the viability was 103% in experiment [3] and 105% in experiment [4]. The inhibition in experiment [5] was 2.5%. In addition, in experiment [6], the RAM network inhibition is 5.34%.
For the compound `S=C(Nc1ccccn1)c1ccccn1`, the growth inhibition in experiment [1] was 7.06%. The viability increase in experiment [7] was -8.21%. The viability in experiment [3] was 2.08% (active); in experiment [4], 0.72% (active). Also, the inhibition in experiment [5] is 1.43%. For the same compound, the RAM network inhibition in experiment [6] was 3.64%.
Turning to `c1cncc(-c2nnc(SCc3cccc4ccccc34)o2)c1`, the growth inhibition in experiment [1] was -6.93%. The viability increase in experiment [7] is -0.01%. The viability is 103% in experiment [3] and 91% in experiment [4]. Further, the inhibition in experiment [5] was 1.16%. Further, in experiment [6], the RAM network inhibition is 0.49%.
